According to publication PMC5604209 (Journal of Cancer, 2017):

What was measured:
[1] = tested on: Ba/F3-Bcr-abl^WT; experiment: Cell proliferation assay; type: cell-based, murine; conditions: Mus musculus, 72 h, read-out: Cell growth inhibition IC50
Method in brief: (§1)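 Cells were grown in DMEM or RPMI-1640 with 10% FBS and penicillin/streptomycin at 37 °C, 5% CO2. PBMC were isolated on Ficoll-Paque, and Ba/F3 Bcr-Abl lines were stably transfected. Cells were seeded at low density. DMSO stocks were 3-fold diluted from 10 mM to 0.3 nM, then into serum-free medium before addition. After 72 h, CellTiter-Glo (adherent; RT 10 min) or CellTiter-Blue (suspension; 4 h) was read. IC50 is the mean of three independent duplicate experiments.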

[2] = tested on: MKN-45; experiment: Cell proliferation assay; type: cell-based; conditions: Homo sapiens, MKN-45, 72 h, read-out: Cell growth inhibition IC50
Method in brief: as §1

[3] = Pharmacokinetic studies in rats; type: in vivo; conditions: female, SD, rat, serum, po, 5 mg/kg
Method in brief: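 Female SD rats (5–6 weeks) received a single 5 mg/kg oral dose. Blood was sampled serially from 2 min to 24 h, and serum was separated by centrifugation and stored at −80 °C. Serum levels were measured by LC-MS/MS, and T1/2, Tmax, Cmax and AUC0-INF were derived.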

[4] = target: Abl (T315I) (Homo sapiens, UniProt P00519, T315I); experiment: HTRF kinase enzyme assay; type: biochemical
[5] = tested on: MV-4-11; experiment: Cell proliferation assay; type: cell-based; conditions: read-out: Cell growth inhibition IC50; MV-4-11, acute myeloid leukemia, 72 hours
Method in brief: as §1

[6] = tested on: Kasumi-1; experiment: Cell proliferation assay; type: cell-based; conditions: Homo sapiens, Kasumi 1, 72 h, read-out: Cell growth inhibition IC50
Method in brief: as §1

[7] = tested on: HL-60; experiment: Cell proliferation assay; type: cell-based; conditions: Homo sapiens, HL-60, 72 h, read-out: Cell growth inhibition IC50
Method in brief: as §1

[8] = tested on: phosphorylated ERK1/2 and STAT5; experiment: Western blot, K562 and KU812 cells; type: cell-based, human
Method in brief: (§2)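 K562 or KU812 cells (1×10⁶ per well) were plated overnight at 37 °C, 5% CO2. They were treated 1 h with a concentration series, or with 100 nM for 0–24 h; 0.1% DMSO served as control. BCA-normalized lysates were run on 10% SDS-PAGE and transferred to PVDF. Blots were blocked in TBS-0.1% Tween-20 with 5% BSA, then probed with phospho-specific primaries (2 h RT or 4 °C overnight) and HRP anti-rabbit (1 h RT). Detection was by ECL.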

[9] = target: PDGFRβ (Homo sapiens, UniProt P09619); experiment: HTRF kinase enzyme assay; type: biochemical
PDGFRβ, sequence (P09619 33-1106): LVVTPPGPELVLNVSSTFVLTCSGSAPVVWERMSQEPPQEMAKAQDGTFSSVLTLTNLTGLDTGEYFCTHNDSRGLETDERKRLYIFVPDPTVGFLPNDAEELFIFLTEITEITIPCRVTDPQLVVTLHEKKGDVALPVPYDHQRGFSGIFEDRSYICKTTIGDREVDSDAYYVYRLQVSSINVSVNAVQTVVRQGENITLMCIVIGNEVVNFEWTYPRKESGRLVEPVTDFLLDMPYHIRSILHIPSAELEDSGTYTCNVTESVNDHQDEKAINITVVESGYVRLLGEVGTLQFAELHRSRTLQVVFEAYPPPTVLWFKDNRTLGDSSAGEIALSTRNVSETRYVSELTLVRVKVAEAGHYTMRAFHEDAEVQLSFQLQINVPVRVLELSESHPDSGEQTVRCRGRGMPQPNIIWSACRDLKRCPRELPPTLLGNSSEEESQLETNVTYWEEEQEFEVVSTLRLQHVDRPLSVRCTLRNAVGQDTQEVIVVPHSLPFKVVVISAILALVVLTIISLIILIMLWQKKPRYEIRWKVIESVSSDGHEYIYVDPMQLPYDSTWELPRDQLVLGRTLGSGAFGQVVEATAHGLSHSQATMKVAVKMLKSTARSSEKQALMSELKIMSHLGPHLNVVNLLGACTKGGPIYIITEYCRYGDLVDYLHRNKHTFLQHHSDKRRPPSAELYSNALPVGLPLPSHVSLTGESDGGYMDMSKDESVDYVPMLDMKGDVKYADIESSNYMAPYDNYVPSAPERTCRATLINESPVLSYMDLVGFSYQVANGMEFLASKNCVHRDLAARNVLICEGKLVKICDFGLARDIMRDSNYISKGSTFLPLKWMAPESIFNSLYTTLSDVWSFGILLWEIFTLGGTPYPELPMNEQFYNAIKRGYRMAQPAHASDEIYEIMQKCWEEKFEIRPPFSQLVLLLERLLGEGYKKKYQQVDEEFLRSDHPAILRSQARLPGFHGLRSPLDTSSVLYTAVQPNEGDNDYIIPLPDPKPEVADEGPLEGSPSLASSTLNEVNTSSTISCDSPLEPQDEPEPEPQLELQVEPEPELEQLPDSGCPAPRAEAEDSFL
Method in brief: (§3)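 Recombinant kinases were assayed by HTRF KinEASE-TK in 50 mM HEPES pH 7.0, 0.1 mM Na3VO4, 0.01% BSA, 5 mM MgCl2, 1 mM DTT. Compound was made as an 11-point 3-fold series from a 1 mM DMSO stock and mixed with kinase for 5 min. […] Anti-TK cryptate plus streptavidin-XL665 was added for 1 h at 23 °C before TR-FRET read-out. IC50 is the mean of three independent duplicate runs.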

[10] = tested on: phosphorylation of Crkl; experiment: Western blot, K562 and KU812 cells; type: cell-based, human; conditions: 100 nM, 1 hour
Method in brief: as §2

[11] = target: Abl (WT) (Homo sapiens, UniProt P00519); experiment: HTRF kinase enzyme assay; type: biochemical
Method in brief: as §3

[12] = tested on: K562 xenograft; experiment: K562 tumor xenograft in nude mice; type: in vivo; conditions: for tumor growth inhibition: p < 0.05
Method in brief: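 Female athymic nude mice (5–6 weeks) were implanted subcutaneously in the right flank with K562 cells in 100 µL serum-free medium. Once tumors reached about 150–300 mm³, mice were randomized (10 per group) to vehicle or test compound at 5, 15 or 45 mg/kg by daily oral gavage. Caliper volume (w²×l)/2 and body weight were recorded every 2–3 days. TGI was taken versus vehicle, with t-test.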

[13] = tested on: SMMC-7721; experiment: Cell proliferation assay; type: cell-based; conditions: Homo sapiens, SMMC-7721, 72 h, read-out: Cell growth inhibition IC50
Method in brief: as §1

[14] = target: T1, Abl enzyme (Homo sapiens, UniProt P00519); experiment: Time-dependent inhibition and reversibility; type: biochemical
[15] = PK/PD in K562 xenograft model: compound concentration in tumor; type: in vivo, nude mice; conditions: nude, mouse, tumor tissue, po, 15 mg/kg
Method in brief: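 In nude mice bearing K562 xenografts, tumor tissue was collected 2 h after one oral dose (5 or 15 mg/kg) of test compound. Compound concentration in tumor samples was quantified by LC-MS/MS.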

[16] = tested on: PC-3; experiment: Cell proliferation assay; type: cell-based; conditions: Homo sapiens, PC-3, 72 h, read-out: Cell growth inhibition IC50
Method in brief: as §1

[17] = tested on: liver CYP450 enzymes (all tested enzymes); experiment: Liver CYP450 enzyme inhibition; type: in vitro ADME
[18] = target: T1, Abl enzyme; experiment: Kinetic mechanism of inhibition versus ATP; type: biochemical
[19] = target: c-Kit (Homo sapiens, UniProt P10721); experiment: HTRF kinase enzyme assay; type: biochemical
c-Kit, sequence (P10721 26-976): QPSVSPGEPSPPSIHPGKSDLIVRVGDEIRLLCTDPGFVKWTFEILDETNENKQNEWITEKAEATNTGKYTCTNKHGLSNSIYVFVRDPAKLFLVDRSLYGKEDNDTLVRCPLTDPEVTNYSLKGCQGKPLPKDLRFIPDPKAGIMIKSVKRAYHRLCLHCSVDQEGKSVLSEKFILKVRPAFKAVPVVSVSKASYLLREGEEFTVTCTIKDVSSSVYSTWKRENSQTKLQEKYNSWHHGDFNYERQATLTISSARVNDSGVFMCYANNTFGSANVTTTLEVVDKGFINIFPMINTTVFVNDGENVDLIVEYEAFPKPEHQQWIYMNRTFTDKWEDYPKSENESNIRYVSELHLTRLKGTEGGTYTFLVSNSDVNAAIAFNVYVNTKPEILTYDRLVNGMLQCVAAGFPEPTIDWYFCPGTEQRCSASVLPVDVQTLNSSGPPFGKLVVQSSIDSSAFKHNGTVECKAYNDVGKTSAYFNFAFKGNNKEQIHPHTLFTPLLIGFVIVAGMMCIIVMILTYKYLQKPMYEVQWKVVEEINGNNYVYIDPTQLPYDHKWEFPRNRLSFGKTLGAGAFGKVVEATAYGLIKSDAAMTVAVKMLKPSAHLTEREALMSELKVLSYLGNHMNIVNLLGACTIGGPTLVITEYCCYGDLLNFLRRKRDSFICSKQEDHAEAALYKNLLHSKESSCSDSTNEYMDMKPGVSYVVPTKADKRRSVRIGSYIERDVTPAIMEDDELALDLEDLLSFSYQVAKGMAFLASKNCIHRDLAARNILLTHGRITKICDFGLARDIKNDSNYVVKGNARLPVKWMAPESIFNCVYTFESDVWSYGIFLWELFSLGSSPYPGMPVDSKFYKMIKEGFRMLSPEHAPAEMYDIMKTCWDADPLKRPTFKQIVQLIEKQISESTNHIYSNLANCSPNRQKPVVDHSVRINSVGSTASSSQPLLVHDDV
Method in brief: as §3

[20] = tested on: KU812 xenograft; experiment: KU812 tumor xenograft in nude mice; type: in vivo; conditions: 30 mg/kg QD; for treated mice with complete tumor regression: p < 0.01
[21] = tested on: Human PBMC; experiment: Cell proliferation assay; type: cell-based; conditions: read-out: Cell growth inhibition IC50, human lymphocyte, 72 hours
Method in brief: as §1

[22] = tested on: K562 cells; experiment: Cell cycle by propidium; type: cell-based, human; conditions: 1 nM, 24 hours
Method in brief: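 After 24 h exposure of K562 cells to test compound or DMSO, cells were washed in cold PBS and fixed overnight in ice-cold 70% ethanol. They were stained 1 h at 37 °C in PBS with 0.25 mg/mL RNase and 0.025 mg/mL propidium iodide. Cells were read on a Guava flow cytometer, and G1, S and G2/M fractions were quantified.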

[23] = tested on: Ba/F3-Bcr-abl^T315I; experiment: Cell proliferation assay; type: cell-based, murine; conditions: Mus musculus, 72 h, read-out: Cell growth inhibition IC50
Method in brief: as §1

[24] = target: phosphorylation of Bcr-Abl (Homo sapiens, UniProt P00519+P11274); experiment: Western blot, K562 and KU812 cells; type: cell-based; conditions: for phosphorylation of Bcr-Abl kinase: 1 hour
Method in brief: as §2

[25] = target: VEGFR2 (Homo sapiens, UniProt P35968); experiment: HTRF kinase enzyme assay; type: biochemical
VEGFR2, sequence (P35968 20-1356): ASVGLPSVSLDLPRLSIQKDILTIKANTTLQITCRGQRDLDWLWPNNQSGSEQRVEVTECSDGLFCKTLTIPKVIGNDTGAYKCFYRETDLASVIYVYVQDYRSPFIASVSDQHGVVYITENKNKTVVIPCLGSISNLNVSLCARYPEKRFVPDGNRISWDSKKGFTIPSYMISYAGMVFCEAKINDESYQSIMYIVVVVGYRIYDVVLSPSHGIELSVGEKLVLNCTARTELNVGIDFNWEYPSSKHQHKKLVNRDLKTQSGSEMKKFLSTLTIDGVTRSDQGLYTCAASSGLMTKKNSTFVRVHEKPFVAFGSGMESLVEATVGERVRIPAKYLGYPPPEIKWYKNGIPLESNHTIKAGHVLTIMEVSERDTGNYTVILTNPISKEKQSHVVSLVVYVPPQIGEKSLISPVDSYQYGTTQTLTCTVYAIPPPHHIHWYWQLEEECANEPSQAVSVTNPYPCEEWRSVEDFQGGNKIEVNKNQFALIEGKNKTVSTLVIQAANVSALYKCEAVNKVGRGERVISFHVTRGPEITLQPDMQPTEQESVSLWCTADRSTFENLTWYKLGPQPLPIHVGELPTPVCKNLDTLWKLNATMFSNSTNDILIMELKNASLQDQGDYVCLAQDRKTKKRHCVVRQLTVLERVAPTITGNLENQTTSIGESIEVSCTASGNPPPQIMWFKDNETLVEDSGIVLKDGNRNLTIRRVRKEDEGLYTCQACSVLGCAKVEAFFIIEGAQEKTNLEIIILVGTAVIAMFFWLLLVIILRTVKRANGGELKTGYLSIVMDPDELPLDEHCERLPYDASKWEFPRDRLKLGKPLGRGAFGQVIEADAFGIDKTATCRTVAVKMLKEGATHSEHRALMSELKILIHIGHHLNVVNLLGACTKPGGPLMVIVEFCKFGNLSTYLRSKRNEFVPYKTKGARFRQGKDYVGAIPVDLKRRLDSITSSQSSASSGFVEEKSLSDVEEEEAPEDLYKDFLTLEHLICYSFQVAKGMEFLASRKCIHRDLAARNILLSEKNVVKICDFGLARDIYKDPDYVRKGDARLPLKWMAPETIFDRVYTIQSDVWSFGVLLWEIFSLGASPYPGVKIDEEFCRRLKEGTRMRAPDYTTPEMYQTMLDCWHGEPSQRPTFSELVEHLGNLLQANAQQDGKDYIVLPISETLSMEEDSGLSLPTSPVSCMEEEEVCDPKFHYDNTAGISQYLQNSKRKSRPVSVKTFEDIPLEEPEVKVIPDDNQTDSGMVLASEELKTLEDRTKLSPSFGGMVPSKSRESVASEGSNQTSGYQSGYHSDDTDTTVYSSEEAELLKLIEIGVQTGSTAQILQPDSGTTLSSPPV
Method in brief: as §3

[26] = target: EGFR (Homo sapiens, UniProt P00533); experiment: Kinase enzyme assay; type: biochemical
EGFR, sequence (P00533 25-1210): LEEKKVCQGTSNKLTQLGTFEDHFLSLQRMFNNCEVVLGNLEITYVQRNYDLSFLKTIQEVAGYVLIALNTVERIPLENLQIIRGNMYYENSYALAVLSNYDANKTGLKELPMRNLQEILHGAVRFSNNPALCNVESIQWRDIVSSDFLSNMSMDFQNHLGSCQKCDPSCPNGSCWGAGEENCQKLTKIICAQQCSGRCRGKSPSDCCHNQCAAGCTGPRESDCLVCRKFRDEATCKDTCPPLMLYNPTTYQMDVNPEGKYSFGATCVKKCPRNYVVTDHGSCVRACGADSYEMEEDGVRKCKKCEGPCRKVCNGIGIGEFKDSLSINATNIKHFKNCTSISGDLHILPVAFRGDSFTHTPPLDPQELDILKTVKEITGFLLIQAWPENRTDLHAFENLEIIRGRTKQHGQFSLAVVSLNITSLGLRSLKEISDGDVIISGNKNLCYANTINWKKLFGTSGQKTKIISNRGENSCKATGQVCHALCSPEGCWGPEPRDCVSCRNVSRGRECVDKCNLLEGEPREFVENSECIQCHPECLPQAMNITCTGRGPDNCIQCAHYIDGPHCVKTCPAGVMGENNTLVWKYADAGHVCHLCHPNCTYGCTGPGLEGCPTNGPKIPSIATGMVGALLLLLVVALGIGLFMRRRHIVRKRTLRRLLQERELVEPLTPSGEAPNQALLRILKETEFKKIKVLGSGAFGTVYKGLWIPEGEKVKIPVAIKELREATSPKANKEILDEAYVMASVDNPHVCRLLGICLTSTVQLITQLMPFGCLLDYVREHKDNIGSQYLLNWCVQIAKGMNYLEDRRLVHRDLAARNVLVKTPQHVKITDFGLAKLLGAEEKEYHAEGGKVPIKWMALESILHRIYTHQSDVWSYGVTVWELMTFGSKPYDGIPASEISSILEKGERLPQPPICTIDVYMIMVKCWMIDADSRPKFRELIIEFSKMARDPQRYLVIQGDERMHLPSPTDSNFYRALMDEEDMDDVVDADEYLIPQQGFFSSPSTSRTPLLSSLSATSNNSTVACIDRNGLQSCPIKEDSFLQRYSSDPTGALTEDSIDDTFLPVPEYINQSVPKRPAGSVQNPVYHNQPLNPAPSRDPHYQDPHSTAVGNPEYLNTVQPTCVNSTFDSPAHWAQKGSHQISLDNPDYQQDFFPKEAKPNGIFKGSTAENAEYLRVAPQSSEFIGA

[27] = tested on: K562 cells; experiment: Apoptosis by Annexin V / 7-AAD flow cytometry; type: cell-based, human; conditions: 10 μM, 24 hours
Method in brief: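 K562 cells treated 24 h at 37 °C with test compound (0.1, 1.0 or 10 μM) or 0.1% DMSO. Cells were washed twice in PBS and resuspended in binding buffer with PE-Annexin V and 7-AAD for 15 min at RT in the dark. They were then diluted in binding buffer and read on a Guava flow cytometer. Early and late apoptotic fractions were scored.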

[28] = tested on: phosphorylation of Bcr-Abl and ERK1/2; experiment: PK/PD in K562 xenograft model: Western blot of tumor samples; type: in vivo, nude mice; conditions: single oral dose 15 mg/kg, 2 hours
Method in brief: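 K562 xenografts in nude mice were given a single oral dose of test compound (5 or 15 mg/kg). Tumors were harvested 2 h later, and lysates were probed by Western blot with antibodies to phospho-Bcr-Abl and phospho-ERK1/2.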

In the case of `Cc1ccc(NC(=O)c2ccc3c(c2)CC[C@@H]3N2CCN(C)CC2)cc1C#Cc1cnc2ccc(Cl)nn12` [CT-721, (S)-N-(3-((6-chloroimidazo[1,2-b]pyridazin-3-yl)ethynyl)-4-methylphenyl)-1-(4-methylpiperazin-1-yl)-2,3-dihydro-1H-indene-5-carboxamide], the IC50 [1] is reported as 1.6 ± 0.3 nM, the IC50 [2] is reported as 1000 to 10000 nM and the AUC(0-inf) [3] is reported as 5420 ng·h/mL. The Cmax [3] was 303 ng/mL, the Tmax [3] was 6.67 h and the half-life [3] was 8.83 h. The IC50 [4] was 65 ± 6.2 nM, the IC50 [5] was 232 ± 55 nM and the IC50 [6] was 53 ± 6 nM. The IC50 [7] was 1000 to 10000 nM, the “levels of phosphorylated ERK1/2 and STAT5” value [8] was “dose-dependently repressed” and the IC50 [9] was 106 nM. For the same compound, the “phosphorylation of Crkl” value [10] was “significantly inhibited”, the IC50 [11] was 21.3 ± 1.1 nM and the tumor growth inhibition ([12]; K562 xenograft, 5 mg/kg PO QD) was 51.4%. The tumor growth inhibition ([12]; K562 xenograft, 15 mg/kg PO QD, 12 days) was 76%, the “mice completely cured, tumors disappeared completely” value ([12]; K562 xenograft, 45 mg/kg PO QD, 9 days, p < 0.01) was 90% and the “body weight of xenograft mice” value ([12]; K562 xenograft, 5, 15 and 45 mg/kg) was “without causing significant bodyweight loss”. For the same compound, the IC50 [13] was 1000 to 10000 nM, the koff [14] was 5.37e-05 s⁻¹ and the IC50 ([14]; IC50 for Abl kinase, Normal (no preincubation, 0 min)) was 12.1 nM. The “decrease of IC50 after preincubation” value ([14]; from 12.1 nM to 1.3 nM, 120 min) was 9 fold, the concentration at 2 h [15] was 254 ng/mL and the IC50 [16] was 1000 to 10000 nM. For the same compound, the IC50 [17] was greater than 10000 nM, the Ki [18] was 7.3 nM and the “Ki'” value ([18]; enzyme-ATP complex) was 775 nM. For the same compound, the IC50 [19] was 9.2 nM, the tumor growth ([20]; after 5 days) was “notably inhibited with partial regression observed” and the “treated mice with complete tumor regression” value ([20]; after 8 days) was 50%. The “treated mice with complete tumor regression” value ([20]; after 18 days) was 80%, the “body weight of xenograft mice” value ([20]; compared to the vehicle group) was “no significant body weight loss” and the IC50 [21] was 1000 to 10000 nM. The cell cycle arrest [22] was “pronounced G0/G1 phase arrest”, the IC50 [23] was 18.5 ± 12 nM and the “phosphorylation of Bcr-Abl kinase” value ([24]; 10 nM) was “significantly suppressed”. For the same compound, the “phosphorylation of Bcr-Abl kinase” value ([24]; 100 nM) was “totally blocked”, the “duration of blockage of phosphorylation of Bcr-Abl and Crkl” value ([24]; time course, 100 nM) was “at least 24 hours” and the IC50 [25] was 48.9 nM. For the same compound, the IC50 [26] was 130 nM, the late-phase apoptosis [27] was “late-phase apoptosis was also observed” and the “Bcr-Abl and ERK phosphorylation in tumor” value [28] was “almost complete inhibition”.
